Experiments:
Format in all cases: functional, Salmonella enterica subsp. enterica serovar Typhimurium
[1] = test system: Salmonella typhimurium; assay: Antimicrobial activity against Salmonella enterica serovar Typhimurium S21
In short: (§1)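 MICs measured by broth microdilution on the Sensititre automated system and interpreted by CLSI broth microdilution standards. Ciprofloxacin was also tested by agar dilution, widening the range to 0.0075–128 μg/ml. Quality control strains were E. coli ATCC 25922 and 35218, E. faecalis ATCC 29212, S. aureus ATCC 29213 and P. aeruginosa ATCC 27853.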

[2] = test system: Salmonella typhimurium; assay: Antimicrobial activity against Salmonella enterica serovar Typhimurium S21 gyrA+; in short: as §1
[3] = test system: Salmonella typhimurium; assay: Antimicrobial activity against Salmonella enterica serovar Typhimurium S21 acrAB::Kan
In short: (§2)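 MICs by automated broth microdilution panels, interpreted to CLSI broth microdilution standards. Ciprofloxacin additionally tested by agar dilution across 0.0075 to 128 μg/ml. Quality control strains: E. coli ATCC 25922 and 35218, Enterococcus faecalis ATCC 29212, S. aureus ATCC 29213, P. aeruginosa ATCC 27853. Test strains are kanamycin-marked deletion mutants of ground-beef isolate S21.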

[4] = test system: Salmonella typhimurium; assay: Antimicrobial activity against Salmonella enterica serovar Typhimurium S21 tolC::Kan; in short: as §2
[5] = test system: Salmonella typhimurium; assay: Antimicrobial activity against Salmonella enterica serovar Typhimurium S21-1 gyrA+; in short: as §1
[6] = test system: Salmonella typhimurium; assay: Antimicrobial activity against Salmonella enterica serovar Typhimurium CHS14 gyrA+ with GyrA D87G mutation; in short: as §1
[7] = test system: Salmonella typhimurium; assay: Antimicrobial activity against Salmonella enterica serovar Typhimurium CHS14 acrAB::Kan with GyrA D87G mutation; in short: as §1
[8] = test system: Salmonella typhimurium; assay: Antimicrobial activity against Salmonella enterica serovar Typhimurium CHS14 tolC::Kan with GyrA D87G mutant; in short: as §1
[9] = test system: Salmonella typhimurium; assay: Antimicrobial activity against Salmonella enterica serovar Typhimurium CHS18 with GyrA S38F mutation; in short: as §1
[10] = test system: Salmonella typhimurium; assay: Antimicrobial activity against Salmonella enterica serovar Typhimurium CHS18 gyrA+ with GyrA S38F mutation; in short: as §1
[11] = test system: Salmonella typhimurium; assay: Antimicrobial activity against Salmonella enterica serovar Typhimurium CHS18 acrAB::Kan with GyrA S38F mutation; in short: as §1
[12] = test system: Salmonella typhimurium; assay: Antimicrobial activity against Salmonella enterica serovar Typhimurium CHS18 tolC::Kan with GyrA S38F mutation; in short: as §1
[13] = test system: Salmonella typhimurium; assay: Antimicrobial activity against Salmonella enterica serovar Typhimurium CS1 with GyrA S83F, D87N, ParC S80I mutation; in short: as §1
[14] = test system: Salmonella typhimurium; assay: Antimicrobial activity against Salmonella enterica serovar Typhimurium CS1 gyrA+ with GyrA S83F, D87N, ParC S80I mutation; in short: as §1
[15] = test system: Salmonella typhimurium; assay: Antimicrobial activity against Salmonella enterica serovar Typhimurium CS1 acrAB::Kan with GyrA S83F, D87N, ParC S80I mutation; in short: as §1
[16] = test system: Salmonella typhimurium; assay: Antimicrobial activity against Salmonella enterica serovar Typhimurium CS1 tolC::Kan with GyrA S83F, D87N, ParC S80I mutation; in short: as §1
[17] = test system: Salmonella typhimurium; assay: Antimicrobial activity against Salmonella enterica serovar Typhimurium CS3 with GyrA S83F, D87N, ParC S80I mutation; in short: as §1
[18] = test system: Salmonella typhimurium; assay: Antimicrobial activity against Salmonella enterica serovar Typhimurium CS3 gyrA+ with GyrA S83F, D87N, ParC S80I mutation; in short: as §1
[19] = test system: Salmonella typhimurium; assay: Antimicrobial activity against Salmonella enterica serovar Typhimurium CS3 acrAB::Kan with GyrA S83F, D87N, ParC S80I mutation; in short: as §1
[20] = test system: Salmonella typhimurium; assay: Antimicrobial activity against Salmonella enterica serovar Typhimurium CS3 tolC::Kan with GyrA S83F, D87N, parC S80I mutation; in short: as §1
[21] = test system: Salmonella typhimurium; assay: Antimicrobial activity against Salmonella enterica serovar Typhimurium CS9 with GyrA S83F, D87N, ParC S80I mutation; in short: as §1
[22] = test system: Salmonella typhimurium; assay: Antimicrobial activity against Salmonella enterica serovar Typhimurium CS9 gyrA+ with GyrA S83F, D87N, ParC S80I mutation; in short: as §1
[23] = test system: Salmonella typhimurium; assay: Antimicrobial activity against Salmonella enterica serovar Typhimurium CS9 acrAB::Kan with GyrA S83F, D87N, ParC S80I mutation; in short: as §1
[24] = test system: Salmonella typhimurium; assay: Antimicrobial activity against Salmonella enterica serovar Typhimurium CS9 tolC::Kan with GyrA S83F, D87N, ParC S80I mutation; in short: as §1
[25] = test system: Salmonella typhimurium; assay: Antimicrobial activity against Salmonella enterica serovar Typhimurium CHS14 with GyrA D87G mutation; in short: as §1
[26] = test system: Salmonella typhimurium; assay: Antimicrobial activity against Salmonella enterica serovar Typhimurium CHS38 with GyrA D87G mutation; in short: as §1
[27] = test system: Salmonella typhimurium; assay: Antimicrobial activity against Salmonella enterica serovar Typhimurium CHS38 gyrA+ with GyrA D87G mutation; in short: as §1
[28] = test system: Salmonella typhimurium; assay: Antimicrobial activity against Salmonella enterica serovar Typhimurium CHS38 acrAB::Kan with GyrA D87G mutation; in short: as §1
[29] = test system: Salmonella typhimurium; assay: Antimicrobial activity against Salmonella enterica serovar Typhimurium CHS38 tolC::Kan with GyrA D87G mutation; in short: as §1

Measured: MIC

CC1(C)S[C@@H]2[C@H](NC(=O)[C@H](N)c3ccccc3)C(=O)N2[C@H]1C(=O)O [AMPICILLIN]
1 µg/mL: [11] | [12]
< 1 µg/mL: [3] | [4] | [6] | [7] | [8] | [25]
2 µg/mL: [1] | [2] | [9] | [10]
> 32 µg/mL: all other assays above

Reference: ChEMBL document CHEMBL1142136, “Contribution of target gene mutations and efflux to decreased susceptibility of Salmonella enterica serovar typhimurium to fluoroquinolones and other antimicrobials” (2007)
